From ChEMBL document CHEMBL1133511, “Contribution of the adenine base to the activity of adenophostin A investigated using a base replacement strategy” (J Med Chem, 2000)

What was measured:
[1] = Tested for equilibrium competition binding to InsP3 receptor in hepatic membranes using 1.3-1.8 nM [3H]Ins(1,4,5)P3 as the radioligand.; assay type: functional, cell membranes, Rattus norvegicus, Liver, Membrane
How it was run: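 Rat liver membranes (perfused, homogenized, Percoll-purified), 0.1 mg protein/tube in 50 mM Tris, 1 mM EDTA, pH 8.3, incubated 5 min at 4 °C with [3H]Ins(1,4,5)P3 plus competing ligand; bound separated by centrifugation (20000g, 5 min), counted by scintillation. Kd and Hill coefficient from equilibrium competition; means ± SEM of 4 independent experiments.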

Rattus norvegicus [2] = organism: Rattus norvegicus; test: Tested for concentration of ligand causing half maximal response of Calcium ion release from permeabilised hepatocytes; assay type: functional; settings: Hepatocyte
How it was run: (§1)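 Permeabilized rat hepatocytes loaded to steady state with 45Ca2+ (5 min, 37 °C) in cytosol-like medium (140 mM KCl, 20 mM NaCl, 2 mM MgCl2, 1 mM EGTA, 300 µM CaCl2, 20 mM Pipes, pH 7.0) with 1.5 mM ATP, creatine phosphate/kinase, 10 µM FCCP; 1.25 µM thapsigargin added, 30 s later agonist for 60 s; store 45Ca2+ by rapid filtration. Four-parameter logistic fit; means ± SEM, 6-15 experiments.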

Rattus norvegicus [3] = organism: Rattus norvegicus; test: Tested for percentage of intracellular calcium ion stores released in rat hepatocytes; assay type: functional, Hepatocyte; how it was run: as §1

| Ki [1] [nM] | Compound | EC50 (Rattus norvegicus [2]) [nM] | Max response (Rattus norvegicus [3]) [%] |
| --- | --- | --- | --- |
| 2.72 | O=P(O)(O)O[C@@H]1[C@H](O)[C@@H](O)[C@@H](OP(=O)(O)O)[C@H](OP(=O)(O)O)[C@@H]1O | 119 | 55 |
| 0.45 | Nc1ncnc2c1ncn2[C@@H]1O[C@H](CO)[C@@H](O[C@H]2O[C@@H](CO)[C@@H](OP(=O)(O)O)[C@H](OP(=O)(O)O)[C@@H]2O)[C@H]1OP(=O)(O)O | 14 | 51 |
| 2.19 | O=P(O)(O)O[C@@H]1[C@H](O)[C@@H](O[C@H]2[C@@H](OP(=O)(O)O)[C@H](n3ccnc3)O[C@@H]2CO)O[C@@H](CO)[C@H]1OP(=O)(O)O | 108 | 57 |
| 0.8 | O=P(O)(O)O[C@@H]1[C@H](O)[C@@H](O[C@H]2[C@@H](OP(=O)(O)O)[C@H](n3cnc4cncnc43)O[C@@H]2CO)O[C@@H](CO)[C@H]1OP(=O)(O)O [PURINOPHOSTIN] | 18 | 52 |
